In the library only some 0.92% were active in any assay of this set; here they are far more common.
RAD54 inh: blocks human RAD54 Holliday junction branch migration. Q92698. FAM/BHQ fluorescence. inhibition, % at 10.4 µM. 360,000 tested, 0.14% active;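 active = mean normalized replicate activity at least 40 and at least half of replicates scoring 40 or more; inconclusive = only one of the two criteria met; inactive = mean below 40 and under half of replicates reaching 40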;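 note: 0% = median of neutral control wells and 100% = median of positive control wells; inhibitors cause a drop in the FAM fluorescence signal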
Target sequence (Q92698 whole entry, looked up): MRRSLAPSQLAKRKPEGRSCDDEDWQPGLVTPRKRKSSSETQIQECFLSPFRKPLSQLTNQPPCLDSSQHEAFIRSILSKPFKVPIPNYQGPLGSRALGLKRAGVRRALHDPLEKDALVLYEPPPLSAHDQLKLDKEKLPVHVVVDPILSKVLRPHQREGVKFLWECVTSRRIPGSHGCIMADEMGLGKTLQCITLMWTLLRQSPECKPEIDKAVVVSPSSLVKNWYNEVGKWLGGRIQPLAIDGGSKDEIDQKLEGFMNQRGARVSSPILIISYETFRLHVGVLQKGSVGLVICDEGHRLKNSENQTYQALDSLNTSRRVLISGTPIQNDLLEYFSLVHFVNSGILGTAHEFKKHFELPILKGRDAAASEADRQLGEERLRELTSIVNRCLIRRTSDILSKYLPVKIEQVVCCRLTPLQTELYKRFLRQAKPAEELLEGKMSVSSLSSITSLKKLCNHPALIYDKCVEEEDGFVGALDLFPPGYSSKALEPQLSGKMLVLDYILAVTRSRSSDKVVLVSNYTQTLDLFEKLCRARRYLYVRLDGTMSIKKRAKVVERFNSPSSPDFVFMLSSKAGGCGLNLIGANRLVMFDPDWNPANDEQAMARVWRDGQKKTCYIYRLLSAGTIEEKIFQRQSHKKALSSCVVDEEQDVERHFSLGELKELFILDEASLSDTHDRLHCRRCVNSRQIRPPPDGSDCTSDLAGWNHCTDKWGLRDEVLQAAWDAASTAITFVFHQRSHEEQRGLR
FN deposit inh: fibronectin deposition inhibition; inhibition, % at 12.6 µM; 350,000 tested, 0.086% active; AH1F fibroblasts, Alexa488-fibronectin deposition fluorescence, overnight;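 active = mean inhibition across replicates of 30% or more, regardless of how many single replicates reach that level; inconclusive = mean under 30% yet at least half of replicates reach 30%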;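 note: positive control wells lacked labelled fibronectin entirely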
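Test system: AH1F fibroblast monolayer depositing Alexa488-labelled fibronectin into matrix. Input: 10000 cells per well. Technique: fluorescence, ex 485 nm, em 525 nm. Buffer or medium: DMEM plus 2% serum, read in PBS. Timing: 1 h cell adhesion before compound, then overnight fibronectin incubation. Compound: single dose, pinned. Read-out basis: inhibition from reduced deposited-fibronectin fluorescence.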
N-glyco inh: blocks N-linked glycosylation in D54 reporter cells | D54 ERlucT glycosylation luciferase reporter, 24 h; percent of 100 nM tunicamycin response | reporter increase, % at 12.5 µM | 360,000 tested, 0.23% active | AID 588692;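 active = mean luciferase reporter signal, scaled so untreated is 0 and the glycosylation-blocking control 100, at or above a set limit in every replicate; inconclusive = mean reaches the limit but not every replicate does; inactive = mean below the limit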;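 note: luciferase carries N-glycosylation sites so blocking glycosylation raises the light; 0% = median of neutral control wells and 100% = median of 100 nM tunicamycin wells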
MLL AF4-AF9 inh: MLL-AF4/AF9 protein interaction inhibition. 350,000 tested, 0.47% active. P42568. AlphaScreen, biotin-AF4 peptide binding to FLAG-AF9. inhibition, % at 10 µM;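 active = every replicate reaching a set inhibition limit, whatever the replicate mean, cut at about 25% in these data; inconclusive = mean inhibition reaches that limit but some replicates miss it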;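 note: 0% = plate neutral control median and 100% = total signal loss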
RAD52 inh: inhibitors of human RAD52 DNA annealing | P43351 | recombinant RAD52 DNA annealing, FRET fluorescence | inhibition, % at 18.7 µM | 360,000 tested, 0.46% active | AID 651710;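 active = every replicate showing at least 50% inhibition; inconclusive = mean inhibition at least 50% but not in every replicate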
Rad54 DNA ctr: DNA binding artifact in Rad54 counter-screen | shares compounds with RAD54 inh | Acridine orange-DNA displacement, fluorescence polarization, 20 min | AC50, µM (series often up to 35 µM), without a hit: top-dose activity change, negative = DNA binding | 460 tested, 8% active | AID 651673;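 active = signal drop giving an AC50 within twice the top valid tested concentration of each sample, actives reach about 35 µM in these data; inactive = activity opposite to expected, plus the rest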;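 note: polarization loss reports compound binding to salmon sperm DNA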
Alpha interfer: AlphaScreen signal interference counter-screen hit. shares compounds with MLL AF4-AF9 inh. signal luminescence. AC50, µM (series often up to 12 µM), for the others: at the highest dose activity change, negative = inhibition. 530 tested, 45% active; cut-off not given, nearly all actives have AC50 up to about 14 µM
DNA binder FP: counter-screen for RAD52 inhibitors: DNA binding compounds; AC50, µM; AID 652128; Salmon sperm DNA/acridine orange FP displacement; shares compounds with RAD52 inh; 1,000 tested, 8% active;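 active = fitted half-maximal concentration for signal loss at or below twice the highest dose tested, in every separate run, actives reach about 64 µM in these data; inconclusive = runs disagree, or flat partial signal loss, or poor fit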
* hit, by the source's call; i = inactive; ? = inconclusive; . = not tested or not shown.

SMILES | RAD54 inh | FN deposit inh | N-glyco inh | MLL AF4-AF9 inh | RAD52 inh | DNA binder FP | others
CCCNC(=O)N1[C@@H]2c3ccc(-c4cccc(C(=O)N(C)C)c4)c(=O)n3C[C@H]1[C@H](CO)[C@H]2C(=O)O | . | . | . | -2.5 | 5.9 | .
COc1cc2c3cc1Oc1cc(ccc1O)C[C@@H]1c4c(cc(OC)c(O)c4Oc4cccc(c4)C[C@@H]3N(C)CC2)CC[N+]1(C)C | 18.6 | 0.0 | 2.3 | 1.2 | 69.5* | i
ClCCN1CCN(c2ccnc3cc(Cl)ccc23)CC1 | 29.8 | -1.2 | 6.1 | 20.7 | 68.5* | i
COC12CCC3(CC1C(C)(O)C(C)(C)C)[C@H]1Cc4ccc(OC5OC(C(=O)O)[C@@H](O)C(O)[C@H]5O)c5c4[C@@]3(CCN1CC1CC1)C2O5 (stereo not given in full) | 4.7 | . | 0.8 | . | 5.5 | .
Ic1ccccc1CN[C@@H]1C2CCN(CC2)[C@@H]1C(c1ccccc1)c1ccccc1 | 23.8 | 11.8 | -1.5 | 9.9 | 62.2* | i
O=C1CN=C(c2ccc(Br)cc2)c2c(sc3c2CCCC3)N1CCN1CCCCC1 | -0.3 | -0.6 | -8.3 | 32.3* | -2.4 | . | Alpha interfer=-37.2%
CCCCCCCCCCCCCCCC[N+](C)(C)C | 44.3 | -2.6 | -16.6 | -30.3 | 80.1* | ?
CC(C)Nc1ccc(Nc2ccccc2)cc1 | -3.2 | 0.9 | 5.8 | ? | 11.1 | . | Alpha interfer=-28.8%
Cc1nccc2c1[nH]c1ccccc12 | ? | -4.4 | 1.0 | -5.7 | 9.3 | . | Rad54 DNA ctr=-8.5%
Nc1ccc(CCN2CCCC2)cc1 | ? | -4.0 | 0.8 | ? | 94.2* | . | Rad54 DNA ctr=5.9%
NCC(O)c1cc(O)c(O)cc1F (stereo not given) | 20.6 | -2.3 | -1.6 | 53.3* | 91.9* | i | Alpha interfer=-19.0%
O=c1[nH]c2ccccc2n1C1CCN(Cc2ccc(-c3[nH]c4cc5ncnc5cc4nc3-c3ccccc3)cc2)CC1 | . | -11.4 | . | 4.3 | 53.7* | i
C[n+]1c(-c2ccccc2)c2cc(N)ccc2c2ccc(N)cc21 | 88.2* | 20.8 | -16.0 | 55.3* | 21.2 | . | Alpha interfer=8.5µM*
C=C1[C@@H](OC(C)=O)[C@]23C[C@@H]1[C@@H](OC(C)=O)CC2[C@]12C4C[C@H]3[C@H]1N(CC)C[C@]4(C)CC[C@@H]2O (stereo not given in full) | -12.7 | . | -2.1 | 0.3 | 78.3* | i
C=CCN1[C@@H]2CN(C(C)=O)C[C@H]1C2c1ccc(Br)cc1 (stereo not given in full) | . | 3.9 | . | . | . | .
c1ccc(-c2cc(-c3ccccc3)[n+](-c3ccccc3)c(-c3ccccc3)c2)cc1 | 15.5 | 3.4 | 15.7 | 0.8 | 4.1 | .
COc1cc2c(cc1O)C[C@H]1c3c(cc(O)c(OC)c3-2)CCN1C | 7.1 | -3.3 | 7.7 | 2.4 | 35.9 | .
CCN1CCN(c2ccc(N)cc2)CC1 | . | 8.5 | 1.2 | 81.5* | 89.8* | 53.2µM* | Alpha interfer=4.52µM*
CCCNC(=O)[C@H]1[C@H](CO)[C@H]2Cn3c(cccc3=O)[C@H]2N1CC | . | . | . | -2.9 | -2.6 | .
COc1cc2c(cc1O)[C@@H]1Cc3ccc(OC)c(O)c3CN1CC2 | 7.5 | 11.9 | 10.7 | 9.4 | 16.6 | .
CN1CCN(c2ccc(N)cc2)CC1 | 96.8* | . | 5.1 | . | . | . | Rad54 DNA ctr=-13.8%
COc1cc2c3cc1Oc1c(OC)c(OC)cc4c1[C@H](Cc1ccc(cc1)Oc1cc(ccc1O)C[C@H]3N(C)CC2)N(C)CC4 | 16.0 | 19.3 | -10.6 | -21.2 | 58.5* | i
COc1cc2c3cc1Oc1cc(ccc1O)C[C@@H]1c4c(cc(OC)c(O)c4Oc4ccc(cc4)C[C@H]3N(C)CC2)CCN1C | 31.3 | -4.9 | -6.1 | ? | 51.8* | i
COC(=O)[C@@H]1[C@@H](CO)[C@@H]2Cn3c(ccc(-c4ccccc4F)c3=O)[C@H]1N2Cc1ccccc1 | 3.7 | . | . | -5.0 | 10.2 | .
CCN1CCN(c2ccc(N)cc2C)CC1 | . | 11.1 | 0.0 | 42.6* | 99.9* | 46.7µM* | Alpha interfer=11.8µM*
SMILES | RAD54 inh | FN deposit inh | N-glyco inh | MLL AF4-AF9 inh | RAD52 inh | DNA binder FP | others
O=[N+]([O-])c1ccc(N2CCCCCC2)c2nonc12 | -496.0 | -12.2 | 1.9 | 5.4 | i | .
CS(=O)(=O)N1C[C@@H]2N[C@H](C1)C2c1ccccc1 (stereo not given in full) | . | -3.7 | . | . | . | .
CCN1C[C@]2(COC)CC[C@H](O)[C@@]34C5C[C@H]6[C@H](O)C5[C@](O)(C[C@H]6OC)[C@@H]([C@H](OC)C23)[C@@H]14 (stereo not given in full) | -0.3 | . | 1.9 | . | . | .
O=C(NCCN1CCC2(CC1)C(=O)NCN2c1ccccc1)c1cccc2c1-c1ccccc1C2=O | . | 12.7 | . | 2.5 | -12.5 | .
C/C=C/c1ccc([C@@H]2[C@H](CO)N3CCCCN(C(=O)Cc4ccncc4)C[C@@H]23)cc1 | 6.7 | . | . | -7.6 | -8.2 | .
CC(C)NC(=O)N1C[C@@H]2N[C@H](C1)C2c1ccc(Br)cc1 (stereo not given in full) | . | -9.7 | . | . | . | .
COc1ccc2c(c1)c(CCN)c(C)n2Cc1ccccc1 | -35.1 | 6.3 | -3.8 | 33.0* | 14.2 | . | Alpha interfer=-30.1%
O=C(Cc1ccccc1)N1CCCCN2[C@H](CO)[C@@H](c3ccc(-c4ccccc4)cc3)[C@H]2C1 | 0.3 | . | . | . | . | .
Cn1ncnc2c(=O)n(C)c(=O)nc1-2 | 72.1* | . | -22.7 | . | . | . | Rad54 DNA ctr=7.0%
C[C@]1(O)CCC2C3CC[C@H]4C[C@@H](OC(=O)[C@@H](N)CCCCN)CC[C@]4(C)C3CC[C@@]21C (stereo not given in full) | 60.0* | -3.4 | -2.8 | 14.5 | 87.8* | i
Cc1ccc(-c2cc(-c3ccc(C)cc3)[n+](-c3ccc(C(=O)[O-])cc3)c(-c3ccc(C)cc3)c2)cc1 | 15.5 | 0.7 | 6.7 | 26.4* | 31.9 | . | Alpha interfer=-26.9%
COC(=O)[C@H]1[C@H](CO)[C@H]2Cn3c(ccc(C4=CCCCC4)c3=O)[C@@H]1N2Cc1ccccc1OC | . | . | . | 2.1 | -9.9 | .
COC(=O)[C@@H]1[C@@H](CO)[C@@H]2Cn3c(ccc(C4=CCCCC4)c3=O)[C@H]1N2CC1CCCCC1 | . | . | . | 8.2 | 8.3 | .
Cc1cccc(S(=O)(=O)N2[C@@H]3Cn4c(ccc(-c5ccccc5)c4=O)[C@H]2[C@@H](C(=O)O)[C@@H]3CO)c1 | 6.8 | . | . | -1.1 | -17.2 | .
Cc1ccc(-c2cc(-c3ccc(C)cc3)[n+](-c3ccccc3)c(-c3ccc(C)cc3)c2)cc1 | 37.7 | . | -1.7 | . | . | .
C=CCN1[C@@H]2CN(CC(F)(F)F)C[C@H]1C2c1ccc(Br)cc1 (stereo not given in full) | . | -5.4 | . | . | . | .
COc1ccc2[nH]c3c(c2c1)CCNC3C (stereo not given) | 4.9 | 1.9 | -2.1 | 5.0 | 19.6 | .

High-throughput results as filed in PubChem BioAssay.
